Drawing on ChEMBL document CHEMBL1667743, “Functional in vivo imaging of cysteine cathepsin activity in murine model of inflammation” (Bioorg Med Chem, 2011), this text covers Km and kcat/Km for 3 proteins.

What is called Km is the substrate concentration at which the rate is half of its maximum. What is called kcat/Km is the turnover number divided by the Michaelis constant.

Substrate in series [1]: CC(C)(C)OC(=O)NCC[C@H](NC(=O)[C@H](CC1CCCCC1)NC(=O)N1CCOCC1)C(=O)NCCNC(=O)OCC1c2ccccc2-c2ccccc21
The experiment in a line: Activity at recombinant cathepsin K. Summed up: (§1)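 Active-site-titrated (E-64) recombinant human cathepsins B, L, S and in-house cathepsin K, 10 nM final in pH 6.5 acetate/HEPES buffer with 300 mM NaCl, 0.001% Pluronic and L-cysteine; DMSO-dissolved Cy7/BHQ-3 quenched substrate 0.8–40 µM final (DMSO ≤1%); fluorescence read at 25 °C (λex 710, λem 767 nm); steady-state data fitted by non-linear least squares to Michaelis–Menten with substrate inhibition.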

Substrate in series [2]: CC(C)(C)OC(=O)NCC[C@H](NC(=O)[C@H](CC1CCCCC1)NC(=O)N1CCOCC1)C(=O)NCCNC(=O)OCC1c2ccccc2-c2ccccc21
The experiment in a line: Ratio of Kcat/Km for recombinant cathepsin K. A digest of the protocol: as §1

Substrate in series [3]: CC(C)(C)OC(=O)NCC[C@H](NC(=O)[C@H](CC1CCCCC1)NC(=O)N1CCOCC1)C(=O)NCCNC(=O)OCC1c2ccccc2-c2ccccc21
The experiment in a line: (§2) Activity at recombinant cathepsin L. A digest of the protocol:
as §1

Substrate in series [4]: CCN(CC)c1ccc2nc3ccc(/N=N/c4ccc(N(C)CCCC(=O)NCCNC(=O)[C@H](CCNC(=O)CCCCCN5/C(=C\C=C\C=C\C=C\C6N(CC)c7ccc(S(=O)(=O)O)cc7C6(C)C)C(C)(C)c6cc(S(=O)(=O)[O-])ccc65)NC(=O)[C@H](CC5CCCCC5)NC(=O)N5CCOCC5)cc4)cc3[n+](-c3ccccc3)c2c1
Described as §2. A digest of the protocol:
as §1

Substrate in series [5]: CC(C)(C)OC(=O)NCC[C@H](NC(=O)[C@H](CC1CCCCC1)NC(=O)N1CCOCC1)C(=O)NCCNC(=O)OCC1c2ccccc2-c2ccccc21
The experiment in a line: (§3) Ratio of Kcat/Km for recombinant cathepsin L. Summed up:
as §1

Substrate in series [6]: CCN(CC)c1ccc2nc3ccc(/N=N/c4ccc(N(C)CCCC(=O)NCCNC(=O)[C@H](CCNC(=O)CCCCCN5/C(=C\C=C\C=C\C=C\C6N(CC)c7ccc(S(=O)(=O)O)cc7C6(C)C)C(C)(C)c6cc(S(=O)(=O)[O-])ccc65)NC(=O)[C@H](CC5CCCCC5)NC(=O)N5CCOCC5)cc4)cc3[n+](-c3ccccc3)c2c1
The series is described as §3. A digest of the protocol: as §1

Substrate in series [7]: CC(C)(C)OC(=O)NCC[C@H](NC(=O)[C@H](CC1CCCCC1)NC(=O)N1CCOCC1)C(=O)NCCNC(=O)OCC1c2ccccc2-c2ccccc21
The experiment in a line: (§4) Activity at recombinant cathepsin S. Summed up: as §1

Substrate in series [8]: CCN(CC)c1ccc2nc3ccc(/N=N/c4ccc(N(C)CCCC(=O)NCCNC(=O)[C@H](CCNC(=O)CCCCCN5/C(=C\C=C\C=C\C=C\C6N(CC)c7ccc(S(=O)(=O)O)cc7C6(C)C)C(C)(C)c6cc(S(=O)(=O)[O-])ccc65)NC(=O)[C@H](CC5CCCCC5)NC(=O)N5CCOCC5)cc4)cc3[n+](-c3ccccc3)c2c1
Described as §4. Summed up: as §1

Substrate in series [9]: CC(C)(C)OC(=O)NCC[C@H](NC(=O)[C@H](CC1CCCCC1)NC(=O)N1CCOCC1)C(=O)NCCNC(=O)OCC1c2ccccc2-c2ccccc21
The experiment in a line: (§5) Ratio of Kcat/Km for recombinant cathepsin S. A digest of the protocol:
as §1

Substrate in series [10]: CCN(CC)c1ccc2nc3ccc(/N=N/c4ccc(N(C)CCCC(=O)NCCNC(=O)[C@H](CCNC(=O)CCCCCN5/C(=C\C=C\C=C\C=C\C6N(CC)c7ccc(S(=O)(=O)O)cc7C6(C)C)C(C)(C)c6cc(S(=O)(=O)[O-])ccc65)NC(=O)[C@H](CC5CCCCC5)NC(=O)N5CCOCC5)cc4)cc3[n+](-c3ccccc3)c2c1
The description is as §5. Summed up: as §1

B1: Cathepsin K (Homo sapiens), P43235 (protein)
chain: MWGLKVLLLPVVSFALYPEEILDTHWELWKKTHRKQYNNKVDEISRRLIWEKNLKYISIHNLEASLGVHTYELAMNHLGDMTSEEVVQKMTGLKVPLSHSRSNDTLYIPEWEGRAPDSVDYRKKGYVTPVKNQGQCGSCWAFSSVGALEGQLKKKTGKLLNLSPQNLVDCVSENDGCGGGYMTNAFQYVQKNRGIDSEDAYPYVGQEESCMYNPTGKAAKCRGYREIPEGNEKALKRAVARVGPVSVAIDASLTSFQFYSKGVYYDESCNSDNLNHAVLAVGYGIQKGNKHWIIKNSWGENWGNKGYILMARNKNNACGIANLASFPKM
Consider B1, for which the Km in series [1] is 89 µM. Further, the specificity constant (kcat/Km) in series [2] was found to be 187 M⁻¹ s⁻¹.

B2: Procathepsin L (Homo sapiens), P07711 (protein)
chain: MNPTLILAAFCLGIASATLTFDHSLEAQWTKWKAMHNRLYGMNEEGWRRAVWEKNMKMIELHNQEYREGKHSFTMAMNAFGDMTSEEFRQVMNGFQNRKPRKGKVFQEPLFYEAPRSVDWREKGYVTPVKNQGQCGSCWAFSATGALEGQMFRKTGRLISLSEQNLVDCSGPQGNEGCNGGLMDYAFQYVQDNGGLDSEESYPYEATEESCKYNPKYSVANDTGFVDIPKQEKALMKAVATVGPISVAIDAGHESFLFYKEGIYFEPDCSSEDMDHGVLVVGYGFESTESDNNKYWLVKNSWGEEWGMGGYVKMAKDRRNHCGIASAASYPTV
Regarding B2, the Michaelis constant (Km) in series [3] was found to be 840 µM; in series [4], 280 µM. Moreover, the values for the kcat/Km in series [5] and in series [6] were 7070 M⁻¹ s⁻¹ and 187 M⁻¹ s⁻¹, respectively.

B3: Cathepsin S (Homo sapiens), P25774 (protein)
chain: MKRLVCVLLVCSSAVAQLHKDPTLDHHWHLWKKTYGKQYKEKNEEAVRRLIWEKNLKFVMLHNLEHSMGMHSYDLGMNHLGDMTSEEVMSLMSSLRVPSQWQRNITYKSNPNRILPDSVDWREKGCVTEVKYQGSCGACWAFSAVGALEAQLKLKTGKLVSLSAQNLVDCSTEKYGNKGCNGGFMTTAFQYIIDNKGIDSDASYPYKAMDQKCQYDSKYRAATCSKYTELPYGREDVLKEAVANKGPVSVGVDARHPSFFLYRSGVYYEPSCTQNVNHGVLVVGYGDLNGKEYWLVKNSWGHNFGEEGYIRMARNKGNHCGIASFPSYPEI
In the case of B3, the results for the Km in [7] and in [8] were 1.3 µM and 25 µM, respectively. The kcat/Km came to 15100 M⁻¹ s⁻¹ in series [9] and 14200 M⁻¹ s⁻¹ in series [10].
